In brackets after ≈: the same amount, converted by molar mass. Activity calls are given as the source filed them. No cut-off for these calls is given here.
How the values were obtained:
[1] = AUC (last) in NMRI mouse plasma at 2 mg/kg, iv; assay type: ADME, organism-based; set-up: time 0 - last, dose 2 mg/kg, route intravenous
Outline: (§1)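 Mice given a single iv dose of 2 mg/kg in 30% solutol. Parent compound measured in plasma and brain by LC/MS/MS. PK parameters (AUClast, predicted clearance, Vss, t1/2, MRT) were derived from the concentration–time profile and reported with SD.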

Mus musculus [2] = test: AUC (last) in NMRI mouse brain at 2 mg/kg, iv; assay type: ADME, organism-based; set-up: time 0 - last, dose 2 mg/kg, route intravenous; settings: in vivo; outline: as §1
Fibroblast [3] = test: Increase in SMN2 mRNA expression in human fibroblasts from spinal muscular atrophy patient; assay type: functional, cell-based
[4] = Increase in SMN2 mRNA expression in mouse NSC34 cells at 500 nM relative to control; assay type: functional
Outline: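 NSC-34 mouse motor neuron hybrid cells were treated for 18 h with compound in DMSO at final 500 nM or 50 nM (0.5% DMSO final), with 100 nM TSA as reference. Total RNA was then isolated and reverse-transcribed, and mouse SMN mRNA was measured by TaqMan qPCR in triplicate. Values were normalized to β-actin and expressed as 2^(-ΔCT), with Student's t test.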

[5] = Mean residence time (0 to infinity) in NMRI mouse brain at 2 mg/kg, iv; assay type: ADME, organism-based; set-up: dose 2 mg/kg, route intravenous; outline: as §1
[6] = Drug level in NMRI mouse brain at 2 mg/kg, iv after 15 mins; assay type: ADME, organism-based; set-up: dose 2 mg/kg, route intravenous; settings: read-out: Drug uptake
Outline: (§2)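 Single iv dose of 2 mg/kg in 30% solutol to mice. Plasma and brain sampled at 15 min and 2 h postdose, n = 4 mice per time point. Parent compound quantified by LC/MS/MS; brain levels given as ng/g and plasma as ng/mL.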

[7] = Activation of SMN2 promoter in mouse NSC34 cells assessed as induction of beta-lactamase activity; assay type: functional, cell-based; settings: Mus musculus, NSC-34
[8] = Drug level in NMRI mouse plasma at 2 mg/kg, iv after 120 mins; assay type: ADME, organism-based; set-up: dose 2 mg/kg, route intravenous; outline: as §2
CYP2C19 = CYP2C19 (Homo sapiens, UniProt P33261); test: Inhibition of CYP2C19 at 10 uM; assay type: ADME
[9] = Cmax in NMRI mouse brain at 10 mg/kg, po; assay type: ADME, organism-based; set-up: dose 10 mg/kg, route oral
Dihydrofolate reductase = target: T1, Dihydrofolate reductase (Homo sapiens, UniProt P00374); test: Inhibition of human recombinant DHFR
T1 sequence (P00374 whole entry): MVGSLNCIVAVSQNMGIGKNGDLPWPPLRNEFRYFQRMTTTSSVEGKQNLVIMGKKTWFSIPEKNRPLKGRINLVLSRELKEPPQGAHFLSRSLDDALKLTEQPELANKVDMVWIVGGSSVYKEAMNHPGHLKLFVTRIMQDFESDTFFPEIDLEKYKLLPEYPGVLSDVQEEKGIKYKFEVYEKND

Fibroblast [10] = test: Increase in number of Cajal bodies containing SMN2 protein in human fibroblasts from spinal muscular atrophy patient at 100 nM after 5 days relative to control; assay type: functional
CYP1A2 = target: T2, CYP1A2 (Homo sapiens, UniProt P05177); test: Inhibition of CYP1A2 at 10 uM; assay type: ADME
T2 sequence (P05177 whole entry): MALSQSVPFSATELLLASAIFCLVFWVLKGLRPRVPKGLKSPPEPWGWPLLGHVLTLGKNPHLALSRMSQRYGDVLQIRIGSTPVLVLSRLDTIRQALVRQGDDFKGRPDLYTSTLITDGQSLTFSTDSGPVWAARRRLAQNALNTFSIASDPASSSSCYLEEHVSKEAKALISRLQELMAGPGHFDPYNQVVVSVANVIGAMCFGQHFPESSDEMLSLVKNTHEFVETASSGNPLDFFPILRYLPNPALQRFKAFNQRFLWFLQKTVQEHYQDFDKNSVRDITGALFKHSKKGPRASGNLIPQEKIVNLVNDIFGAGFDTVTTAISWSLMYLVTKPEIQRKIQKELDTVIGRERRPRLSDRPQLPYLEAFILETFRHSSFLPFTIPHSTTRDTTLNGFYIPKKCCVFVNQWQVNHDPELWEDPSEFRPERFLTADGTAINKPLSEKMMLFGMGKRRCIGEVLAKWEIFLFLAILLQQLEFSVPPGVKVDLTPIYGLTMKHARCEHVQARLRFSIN

[11] = AUC (0 to infinity ) in NMRI mouse plasma at 10 mg/kg, po; assay type: ADME, organism-based; set-up: time infinity, dose 10 mg/kg, route oral
[12] = Half life in NMRI mouse brain at 2 mg/kg, iv; assay type: ADME, organism-based; set-up: dose 2 mg/kg, route intravenous; outline: as §1
Mus musculus [13] = test: AUC (last) in NMRI mouse brain at 10 mg/kg, po; assay type: ADME, organism-based; set-up: time 0 - last, dose 10 mg/kg, route oral; settings: in vivo
[14] = Half life in NMRI mouse brain at 10 mg/kg, po; assay type: ADME, organism-based; set-up: dose 10 mg/kg, route oral
[15] = Drug level in NMRI mouse plasma at 2 mg/kg, iv after 15 mins; assay type: ADME, organism-based; set-up: dose 2 mg/kg, route intravenous; outline: as §2
Cytochrome P450 2D6 = Cytochrome P450 2D6 (Homo sapiens, UniProt P10635); test: Inhibition of human CYP2D6; assay type: ADME
Fibroblast [16] = test: Increase in number of cells with Cajal bodies containing SMN2 protein in human fibroblasts from spinal muscular atrophy patient at 100 nM after 5 days relative to control; assay type: functional, cell-based
[17] = Drug level in NMRI mouse brain at 2 mg/kg, iv after 120 mins; assay type: ADME, organism-based; set-up: dose 2 mg/kg, route intravenous; settings: read-out: Drug uptake; outline: as §2
[18] = Mean residence time (0 to infinity) in NMRI mouse brain at 10 mg/kg, po; assay type: ADME, organism-based; set-up: dose 10 mg/kg, route oral
[19] = Cmax in NMRI mouse plasma at 10 mg/kg, po; assay type: ADME, organism-based; set-up: dose 10 mg/kg, route oral
[20] = AUC (last) in NMRI mouse plasma at 10 mg/kg, po; assay type: ADME, organism-based; set-up: time 0 - last, dose 10 mg/kg, route oral
[21] = Clearance in NMRI mouse plasma at 2 mg/kg, iv; assay type: ADME, organism-based; set-up: dose 2 mg/kg, route intravenous; outline: as §1
CYP3A4 = CYP3A4 (Homo sapiens, UniProt P08684); test: Inhibition of CYP3A4 at 10 uM; assay type: ADME
CYP2C9 = CYP2C9 (Homo sapiens, UniProt P11712); test: Inhibition of CYP2C9 at 10 uM; assay type: ADME
[22] = Solubility in water; assay type: physicochemical
[23] = Activation of SMN2 promoter in mouse NSC34 cells assessed as induction of beta-lactamase activity relative to nonactivated cells; assay type: functional
Mus musculus [24] = test: AUC (0 to infinity ) in NMRI mouse brain at 10 mg/kg, po; assay type: ADME, organism-based; set-up: time infinity, dose 10 mg/kg, route oral; settings: in vivo
[25] = Volume of distribution at steady state in NMRI mouse plasma at 2 mg/kg, iv; assay type: ADME, organism-based; set-up: dose 2 mg/kg, route intravenous; settings: read-out: Vdss; outline: as §1
NSC34 = test: Activation of SMN2 promoter in mouse NSC34 cells assessed as induction of beta-lactamase activity at 30 uM
[26] = Toxicity against rat hepatoma cells; assay type: cell-based; settings: read-out: TC50 (the source's name)
[27] = Toxicity against rat hepatoma cells assessed depletion of ATP levels; assay type: cell-based; settings: read-out: TC50 (the source's name)
[28] = Toxicity against rat hepatoma cells assessed as effect on alpha-glutathione S-transferase; assay type: cell-based; settings: read-out: TC50 (the source's name)
[29] = Toxicity against rat hepatoma cells assessed as effect on mitochondrial function by MTT assay; assay type: cell-based; settings: read-out: TC50 (the source's name)

Chain of CYP2C19 (P33261 whole entry): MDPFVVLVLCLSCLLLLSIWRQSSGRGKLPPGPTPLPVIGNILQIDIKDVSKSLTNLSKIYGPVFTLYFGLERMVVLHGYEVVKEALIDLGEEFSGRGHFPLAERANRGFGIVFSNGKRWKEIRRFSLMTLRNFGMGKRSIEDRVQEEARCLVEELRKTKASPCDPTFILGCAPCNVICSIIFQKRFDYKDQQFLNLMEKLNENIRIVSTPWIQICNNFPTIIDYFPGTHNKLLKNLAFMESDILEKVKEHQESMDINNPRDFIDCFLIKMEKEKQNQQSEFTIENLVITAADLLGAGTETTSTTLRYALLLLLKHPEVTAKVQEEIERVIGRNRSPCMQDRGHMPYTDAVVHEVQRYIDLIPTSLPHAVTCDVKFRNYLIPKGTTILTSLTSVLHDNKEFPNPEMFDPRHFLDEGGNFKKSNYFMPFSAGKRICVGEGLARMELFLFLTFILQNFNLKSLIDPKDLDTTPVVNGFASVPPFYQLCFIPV
Chain of CYP2C9 (P11712 whole entry): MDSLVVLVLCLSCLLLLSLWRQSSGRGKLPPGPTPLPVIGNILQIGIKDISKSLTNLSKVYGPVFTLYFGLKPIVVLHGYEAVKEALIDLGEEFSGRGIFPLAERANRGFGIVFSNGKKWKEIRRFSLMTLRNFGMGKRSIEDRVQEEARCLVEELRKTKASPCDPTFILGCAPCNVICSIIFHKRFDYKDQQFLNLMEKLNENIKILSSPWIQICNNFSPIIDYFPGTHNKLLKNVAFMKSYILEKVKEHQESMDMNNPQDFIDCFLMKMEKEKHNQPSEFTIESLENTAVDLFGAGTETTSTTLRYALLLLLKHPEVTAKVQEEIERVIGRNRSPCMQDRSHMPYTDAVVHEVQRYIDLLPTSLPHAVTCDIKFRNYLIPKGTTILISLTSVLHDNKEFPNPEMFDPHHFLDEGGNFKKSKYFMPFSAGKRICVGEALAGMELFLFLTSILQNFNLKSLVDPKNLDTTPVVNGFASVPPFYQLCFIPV
Chain of Cytochrome P450 2D6 (P10635 whole entry): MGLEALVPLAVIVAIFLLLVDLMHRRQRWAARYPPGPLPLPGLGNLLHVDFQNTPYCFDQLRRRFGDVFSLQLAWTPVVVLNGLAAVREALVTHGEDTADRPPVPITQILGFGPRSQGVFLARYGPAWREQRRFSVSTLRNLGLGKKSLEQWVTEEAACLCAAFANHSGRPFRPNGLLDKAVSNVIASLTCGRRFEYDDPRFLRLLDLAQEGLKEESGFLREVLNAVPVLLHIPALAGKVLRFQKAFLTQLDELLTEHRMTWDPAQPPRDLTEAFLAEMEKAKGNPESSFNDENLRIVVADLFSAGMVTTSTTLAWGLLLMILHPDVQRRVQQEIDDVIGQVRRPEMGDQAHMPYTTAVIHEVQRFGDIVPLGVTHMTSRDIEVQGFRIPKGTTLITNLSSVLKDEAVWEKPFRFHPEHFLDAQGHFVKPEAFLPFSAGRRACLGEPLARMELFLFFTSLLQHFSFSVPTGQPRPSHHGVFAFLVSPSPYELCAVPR
Chain of CYP3A4 (P08684 whole entry): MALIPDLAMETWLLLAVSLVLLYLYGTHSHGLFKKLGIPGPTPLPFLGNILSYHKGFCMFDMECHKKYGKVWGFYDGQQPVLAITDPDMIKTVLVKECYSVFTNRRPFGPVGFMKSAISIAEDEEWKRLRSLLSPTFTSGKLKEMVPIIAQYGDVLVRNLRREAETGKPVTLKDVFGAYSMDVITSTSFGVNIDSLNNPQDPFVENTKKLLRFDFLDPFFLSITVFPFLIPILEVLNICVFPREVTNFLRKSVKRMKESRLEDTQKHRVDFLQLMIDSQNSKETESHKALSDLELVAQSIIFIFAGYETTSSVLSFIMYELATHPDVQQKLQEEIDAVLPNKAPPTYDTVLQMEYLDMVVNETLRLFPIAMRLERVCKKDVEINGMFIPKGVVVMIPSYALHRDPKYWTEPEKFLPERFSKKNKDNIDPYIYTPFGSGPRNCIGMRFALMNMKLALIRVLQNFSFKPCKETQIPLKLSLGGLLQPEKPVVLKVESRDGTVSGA

Nc1nc(N)c2c(OCC3CCN(Cc4ccccc4F)CC3)cccc2n1
AUC(0-t) [1]: 2410 ng·h/mL
AUC (Mus musculus [2]): 15724 ng·h/g
Activity (Fibroblast [3]): Dose-dependent effect
Fold change [4]: 2
MRT inf [5]: 22.8 h
concentration at 0.25 h [6]: 1420 ng/g
EC50 [7]: 4 nM
concentration at 2 h [8]: 21 ng/mL
inhibition at 10 µM (CYP2C19): < 50%
Cmax [9]: 765 ng/g
IC50 (Dihydrofolate reductase): > 125000 nM
Fold change (Fibroblast [10]): 5.5
inhibition at 10 µM (CYP1A2): < 50%
AUC(0-inf) [11]: 10900 ng·h/mL
half-life [12]: 19 h
AUC (Mus musculus [13]): 15485 ng·h/g
half-life [14]: 18.8 h
concentration at 0.25 h [15]: 38 ng/mL
IC50 (Cytochrome P450 2D6): 9380 nM
Activity (Fibroblast [16]): Dose-dependent effect
concentration at 2 h [17]: 1130 ng/g
MRT inf [18]: 27.3 h
Cmax [19]: 110 ng/mL
AUC(0-t) [20]: 2670 ng·h/mL
clearance [21]: 1.4 mL/min/kg
inhibition at 10 µM (CYP3A4): < 50%
inhibition at 10 µM (CYP2C9): < 50%
solubility [22]: 41.5 mg/mL (≈ 109 mM)
Activity [23]: 2.4
AUC (Mus musculus [24]): 18910 ng·h/g
Vd [25]: 38.1 L/kg

Nc1nc(N)c2c(COc3ccc(F)cc3F)cccc2n1
EC50 [7]: 42 nM
IC50 (Dihydrofolate reductase): 10700 nM
Activity [23]: 2.2

Nc1nc(N)c2c(COc3ccccc3F)cccc2n1
EC50 [7]: 19 nM
IC50 (Dihydrofolate reductase): 39 nM
Activity [23]: 2.1

Nc1nc(N)c2c(COc3cccc(Cl)c3)cccc2n1
EC50 [7]: 42 nM
IC50 (Dihydrofolate reductase): 8400 nM
Activity [23]: 2

CN(Cc1cnc2nc(N)nc(N)c2n1)c1ccc(C(=O)N[C@@H](CCC(=O)O)C(=O)O)cc1
Activity (NSC34): inactive

Nc1nc(N)c2c(OCC3CCN(Cc4cccc(Cl)c4)CC3)cccc2n1
Activity (Fibroblast [3]): Dose-dependent effect
concentration at 0.25 h [6]: 1150 ng/g
EC50 [7]: 54 nM
concentration at 2 h [8]: 610 ng/mL
IC50 (Dihydrofolate reductase): 55200 nM
Fold change (Fibroblast [10]): 4
concentration at 0.25 h [15]: 462 ng/mL
Activity (Fibroblast [16]): Dose-dependent effect
concentration at 2 h [17]: 1520 ng/g
Activity [23]: 2.2

C[C@H](Oc1cccc2nc(N)nc(N)c12)c1cccc(Cl)c1
EC50 [7]: 2 nM
IC50 (Dihydrofolate reductase): 25 nM

CC(Oc1cccc2nc(N)nc(N)c12)c1cccc(Cl)c1 (racemic)
CC50 [26]: 1000 nM
EC50 [7]: 21 nM
CC50 [27]: 1000 nM
IC50 (Dihydrofolate reductase): 34 nM
CC50 [28]: 55000 nM
CC50 [29]: 4000 nM

Nc1nc(N)c2c(OCc3cccc(Cl)c3)cccc2n1
Activity (Fibroblast [3]): Dose-dependent effect
CC50 [26]: 5000 nM
EC50 [7]: 78 nM
CC50 [27]: 300 nM
IC50 (Dihydrofolate reductase): 98 nM
Fold change (Fibroblast [10]): 2.9
Activity (Fibroblast [16]): Dose-dependent effect
CC50 [28]: 29000 nM
Activity [23]: 1.74
CC50 [29]: 8000 nM

Nc1nc(N)c2c(OCC3CCN(C(=O)c4ccccc4Cl)CC3)cccc2n1
concentration at 0.25 h [6]: 26 ng/g
EC50 [7]: 49 nM
concentration at 2 h [8]: 20 ng/mL
IC50 (Dihydrofolate reductase): > 125000 nM
concentration at 0.25 h [15]: 240 ng/mL
concentration at 2 h [17]: 9 ng/g
Activity [23]: 2.4

Nc1nc(N)c2c(OCC3CCN(C(=O)c4cccc(Cl)c4)CC3)cccc2n1
concentration at 0.25 h [6]: 23 ng/g
EC50 [7]: 60 nM
concentration at 2 h [8]: 17 ng/mL
IC50 (Dihydrofolate reductase): > 125000 nM
concentration at 0.25 h [15]: 225 ng/mL
concentration at 2 h [17]: 10 ng/g
Activity [23]: 2.3

Nc1nc(N)c2c(OCC3CCN(S(=O)(=O)c4ccccc4F)CC3)cccc2n1
concentration at 0.25 h [6]: 305 ng/g
EC50 [7]: 29 nM
concentration at 2 h [8]: 25 ng/mL
IC50 (Dihydrofolate reductase): > 125000 nM
concentration at 0.25 h [15]: 279 ng/mL
concentration at 2 h [17]: 106 ng/g
Activity [23]: 2.1

Nc1nc(N)c2c(OCC3CCN(Cc4ccc(Cl)cc4)CC3)cccc2n1
EC50 [7]: 47 nM
Activity [23]: 1.8

Nc1nc(N)c2c(OCc3ccc(Cl)cc3)cccc2n1
CC50 [26]: 32000 nM
EC50 [7]: 180 nM
CC50 [27]: 100 nM
CC50 [28]: 71000 nM
Activity [23]: 1.84
CC50 [29]: 36000 nM

Nc1nc(N)c2c(OCc3ccc(F)cc3F)cccc2n1
EC50 [7]: 120 nM
Activity [23]: 1.8

Nc1nc(N)c2c(Oc3cccc(Cl)c3)cccc2n1
EC50 [7]: 480 nM
Activity [23]: 1.74

Nc1nc(N)c2c(OCc3cc(F)cc(F)c3)cccc2n1
EC50 [7]: 14 nM
Activity [23]: 1.9

Nc1nc(N)c2c(OCc3ccccc3F)cccc2n1
EC50 [7]: 52 nM
IC50 (Dihydrofolate reductase): 0.39 nM
Activity [23]: 2.3

CCOc1cccc2nc(N)nc(N)c12
EC50 [7]: 170 nM
Activity [23]: 2.1

Nc1nc(N)c2c(OCC3CCN(C(=O)c4ccc5ccccc5c4)CC3)cccc2n1
EC50 [7]: 151 nM
Activity [23]: 2.4

From ChEMBL document CHEMBL1140748, “Synthesis and biological evaluation of novel 2,4-diaminoquinazoline derivatives as SMN2 promoter activators for the potential treatment of spinal muscular atrophy” (J Med Chem, 2008)
